PGC1a acetyl inh: lowers PGC1a acetylation signal in U2OS cells. AlphaScreen anti-acetyl-lysine; with virally co-expressed GCN5 acetyltransferase. hit rate 0.17% among 350,000. inhibition, % at 15.6 µM;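 active = every replicate shows inhibition of at least 40%; inconclusive = mean inhibition at least 40% but some replicate below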;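 note: 0% = neutral control wells and 100% = positive control wells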
DENV2 CPE: inhibitors of DENV2 cytopathic effect. DENV2-infected cells, cytopathic effect rescue, plate reader. CPE inhibition, % at 9.99 µM. hit rate 1.7% among 350,000; in the data active = CPE inhibition above about 20%, passing the limit was not always enough; inconclusive = no clear call, values can overlap the other calls; tested in BHK-21 cells;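 note: 0% = median of neutral control wells and 100% = median of positive control wells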
F508del corr: CFTR F508del correction in bronchial cells; activity (quench increase), % at 7.58 µM; CFBE cells, YFP halide quenching; stimulated with forskolin plus potentiator P3; % fluorescence drop versus neutral controls; AID 720511; hit rate 0.36% among 350,000;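 active = mean added fluorescence quench of at least 8% versus neutral control, with both replicates also reaching 8%; inconclusive = only one of the mean or replicate conditions met; inactive = mean below 8% and not both replicates reaching 8%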;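 note: cells transiently co-express mutant CFTR-F508del with the halide-sensitive YFP; corrector assay measuring rescue of mutant channel to the surface after 24 h compound exposure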
FN deposition inh: fibronectin deposition inhibition; AID 743247; inhibition, % at 12.6 µM; AH1F fibroblasts, Alexa488-fibronectin deposition fluorescence, overnight; hit rate 0.086% among 350,000;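 active = mean inhibition across replicates of 30% or more, regardless of how many single replicates reach that level; inconclusive = mean under 30% yet at least half of replicates reach 30%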;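 note: positive control wells lacked labelled fibronectin entirely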
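Schedule: 1 h cell adhesion before compound, then overnight fibronectin incubation; test system: AH1F fibroblast monolayer depositing Alexa488-labelled fibronectin into matrix; quantity: 10000 AH1F cells per well; probe or stimulus: fluorescent fibronectin at 24 nM final; signal: fluorescence, ex 485 nm, em 525 nm; evaluation: percent inhibition as loss of matrix-bound fibronectin fluorescence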
Cneo AK release: causes C. neoformans cell lysis. adenylate kinase release luminescence, 4 h; normalised: neutral wells 0, clomiphene wells 100. lysis activity, % at 15 µM. hit rate 0.2% among 360,000. AID 651654;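 active = mean lysis activity across replicates of at least 80%, whatever share of replicates individually reach that level; inactive = mean lysis activity below 80%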
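Material: C. neoformans cells; Schedule: 4 h static compound exposure, 37 °C, read 1 h post-reagent; Measured by: adenylate kinase release luminescence; Read-out: signal increase indicating cell lysis; Controls: Clomiphene as positive lysis control.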
XiGFP reactiv: activators of X-chromosome reactivation in mouse fibroblasts | XiGFP mouse fibroblasts, % GFP-positive cells imaging, 3 d; cells co-treated with 5-aza-dC sensitizer; scaled so ellipticine positive control = 100% | activation, % at 7.58 µM | hit rate 0.055% among 360,000 | AID 743238;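 active = mean normalized replicate activation at least 10% and every replicate at or above 10%; inconclusive = only one of the two criteria met; inactive = mean below 10% and not all replicates reach 10%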;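 note: 0% = median of on-plate neutral control wells and 100% = ellipticine 6 µM median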
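Assay system: SV40-immortalized XiGFP fibroblast cells, line 68-5-11; buffer or medium: DMEM plus 5-aza-dC sensitizer; compound: one concentration, pinned; timing: compounds 3 days, fix/stain 15 min at room temperature; benchmarks: positive control ellipticine, 6 µM final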
Numbers without * were called inactive; ! = a repeat was not active. Compounds with a hit are over-represented: about 1.9% of the library has one in this group of screens.

`CCCNC(=O)c1cc2c(c(-c3cccc(-c4ccncc4)c3)n1)[C@@H](CCO)N(S(=O)(=O)CC)C2` gave PGC1a acetyl inh 1, DENV2 CPE -13, F508del corr 2, FN deposition inh 6 and XiGFP reactiv 0.
Screening C[C@@H]1CN([C@@H](C)CO)C(=O)CCCn2cc(nn2)CO[C@@H]1CN(C)C(=O)Nc1ccccc1C(F)(F)F returned PGC1a acetyl inh -5, F508del corr 1, FN deposition inh 3 and XiGFP reactiv 0.
`C[C@H]1CN([C@@H](C)CO)C(=O)c2cc(N(C)C)ccc2O[C@H]1CN(C)S(=O)(=O)c1ccccc1` gave PGC1a acetyl inh -7, DENV2 CPE 31*, F508del corr 3, Cneo AK release 49 and XiGFP reactiv 0.
Screening Cc1cc(C)nc(N(C#N)CC(=O)c2ccccc2)n1 returned PGC1a acetyl inh 11 and Cneo AK release 3.
For CCCNC(=O)N(C)C[C@@H]1Oc2cc(C3=CCCCC3)ccc2S(=O)(=O)N([C@H](C)CO)C[C@H]1C the results were PGC1a acetyl inh -15, DENV2 CPE 47*, F508del corr 0, FN deposition inh -9, Cneo AK release -3 and XiGFP reactiv 0.
Screening C[C@@H]1CN([C@@H](C)CO)C(=O)c2cc(NC(=O)Nc3ccc4c(c3)OCO4)ccc2O[C@@H](C)CCCCO[C@H]1CN(C)C(=O)C1CCCCC1 returned PGC1a acetyl inh 2, DENV2 CPE 77*, F508del corr 4, Cneo AK release 2 and XiGFP reactiv 0.
COC(=O)C[C@H]1CC[C@H]2[C@@H](COc3ccc(NC(=O)Nc4ccc(Cl)cc4)cc3C(=O)N2C)O1 was read as PGC1a acetyl inh -1, DENV2 CPE 3, F508del corr 0, FN deposition inh -2, Cneo AK release 1 and XiGFP reactiv 0.
`CO[C@H]1CN(C)C(=O)c2cc(NC(=O)Nc3ccccc3)ccc2OC[C@H](C)N(C(C)=O)C[C@H]1C` gave PGC1a acetyl inh -12, DENV2 CPE 66*, F508del corr 1, FN deposition inh 11, Cneo AK release -4 and XiGFP reactiv 0.
Screening CN(C)CC(=O)N[C@H]1CC[C@H](CCn2cc(C3CCCCC3)nn2)O[C@@H]1CO returned PGC1a acetyl inh 10, DENV2 CPE -5, F508del corr -1, FN deposition inh -9, Cneo AK release 1 and XiGFP reactiv 0.
For C[C@@H]1CN([C@H](C)CO)C(=O)c2cc(NS(=O)(=O)c3ccccc3)ccc2O[C@@H]1CN(C)Cc1ccncc1 the results were PGC1a acetyl inh -2, DENV2 CPE -1, F508del corr 0, FN deposition inh -3, Cneo AK release 51 and XiGFP reactiv 0.
Screening C[C@H]1CN([C@@H](C)CO)C(=O)c2cc(NC(=O)CCCCCC(=O)Nc3ccccc3N)ccc2O[C@@H]1CN(C)C(=O)Nc1ccc2c(c1)OCO2 returned PGC1a acetyl inh 1, DENV2 CPE 19, F508del corr 3 and XiGFP reactiv 0.
Screening O=C(C[C@@H]1CC[C@@H](NC(=O)CN2CCOCC2)[C@H](CO)O1)NCc1cccc(F)c1 returned PGC1a acetyl inh 2, DENV2 CPE inconclusive, F508del corr 0, FN deposition inh 22, Cneo AK release -5 and XiGFP reactiv 0.
CCC(=O)N1CCC2(CC1)CN(C(=O)CN1CCOCC1)[C@H](CO)c1[nH]c3cc(OC)ccc3c12 was read as DENV2 CPE 40*, F508del corr 3 and XiGFP reactiv 0.
Screening COc1ccc2nc(C)cc(N/N=C/c3ccc(F)cc3)c2c1 returned PGC1a acetyl inh 94*, DENV2 CPE -27, F508del corr -1, FN deposition inh 2, Cneo AK release 3 and XiGFP reactiv 0.
`COc1ccc([Si](C)(C)[C@H]2[C@H](CCO)O[C@@]3(C(=O)N(Cc4ccccc4)c4ccc(N5CCOC5=O)cc43)[C@@H]2C)cc1` gave PGC1a acetyl inh 14, DENV2 CPE 20*, F508del corr 2 and Cneo AK release 7.
Screening COc1ccc(S(=O)(=O)N(C)C[C@H]2Oc3ccc(NC(=O)Nc4ccc5c(c4)OCO5)cc3CC(=O)N([C@H](C)CO)C[C@H]2C)cc1 returned PGC1a acetyl inh -3, DENV2 CPE 4, F508del corr -1, Cneo AK release 3 and XiGFP reactiv 0.
Screening COc1ccc(NC(=O)N(C)C[C@@H]2OCCCC[C@H](C)Oc3ccc(NS(=O)(=O)c4ccc(C)cc4)cc3C(=O)N([C@H](C)CO)C[C@H]2C)cc1 returned PGC1a acetyl inh -6, DENV2 CPE -7, F508del corr -4, FN deposition inh -1, Cneo AK release 45 and XiGFP reactiv 0.
Screening Cc1noc(C)c1S(=O)(=O)N(C)C[C@@H]1OCCCC[C@H](C)Oc2ccc(N(C)C)cc2C(=O)N([C@H](C)CO)C[C@@H]1C returned PGC1a acetyl inh 2, DENV2 CPE -15, F508del corr -1 and Cneo AK release 1.
For CO[C@@H]1CN(C)C(=O)c2cc(NC(=O)C3CCC3)ccc2OC[C@H](C)N(Cc2ccccn2)C[C@@H]1C the results were PGC1a acetyl inh 9, DENV2 CPE 1, F508del corr -1, FN deposition inh 13, Cneo AK release -1 and XiGFP reactiv 0.
`C[C@@H]1CN([C@H](C)CO)C(=O)Cc2cc(NS(=O)(=O)c3ccc(F)cc3)ccc2O[C@@H]1CN(C)S(=O)(=O)c1cccs1` gave PGC1a acetyl inh -3, DENV2 CPE 13, F508del corr -1, Cneo AK release -2 and XiGFP reactiv -1.
`O=S(=O)(c1ccc(F)cc1)c1snnc1-c1ccccc1` gave DENV2 CPE -3, F508del corr -3, FN deposition inh 4 and XiGFP reactiv 0.
COc1cccc(CN(C)C[C@@H]2OCc3ccccc3-c3c(n(C)c4ccccc34)C(=O)N([C@@H](C)CO)C[C@H]2C)c1 was read as PGC1a acetyl inh -24, DENV2 CPE 49*!, F508del corr -6, FN deposition inh -2, Cneo AK release 2 and XiGFP reactiv 0.
`CCC(C)C(CO)NCCCn1cnc(C(=O)Nc2ccc(C)c(C)c2)n1` (configuration not stated) gave PGC1a acetyl inh 14, DENV2 CPE 59*, F508del corr -3, FN deposition inh -9, Cneo AK release 5 and XiGFP reactiv 0.
`Nc1[nH]c(C(=O)c2ccc(Br)cc2)c(-c2c(F)cccc2F)c1C(=O)NCCc1c[nH]c2ccccc12` gave DENV2 CPE 39*, F508del corr 2, FN deposition inh -1 and XiGFP reactiv 0.
Cc1ccc(S(=O)(=O)Nc2ccc3c(c2)C(=O)N([C@@H](C)CO)C[C@@H](C)[C@@H](CN(C)S(=O)(=O)c2ccc(Cl)cc2)OCCCC[C@H](C)O3)cc1 was read as PGC1a acetyl inh -3, DENV2 CPE -15, F508del corr 1, FN deposition inh 2, Cneo AK release 101* and XiGFP reactiv 0.

Assay outcomes from PubChem BioAssay.
